{"source": "ChEMBL document CHEMBL4334471", "about": "“Discovery of 1,8-disubstituted-[1,2,3]triazolo[4,5-c]quinoline derivatives as a new class of Hippo signaling pathway inhibitors” (Bioorg Med Chem Lett, 2019)", "key": {"[1]": {"biological_target": "Serine/threonine-protein kinase 4 (Homo sapiens) (UniProt Q13043)", "sequence (Q13043 whole entry)": "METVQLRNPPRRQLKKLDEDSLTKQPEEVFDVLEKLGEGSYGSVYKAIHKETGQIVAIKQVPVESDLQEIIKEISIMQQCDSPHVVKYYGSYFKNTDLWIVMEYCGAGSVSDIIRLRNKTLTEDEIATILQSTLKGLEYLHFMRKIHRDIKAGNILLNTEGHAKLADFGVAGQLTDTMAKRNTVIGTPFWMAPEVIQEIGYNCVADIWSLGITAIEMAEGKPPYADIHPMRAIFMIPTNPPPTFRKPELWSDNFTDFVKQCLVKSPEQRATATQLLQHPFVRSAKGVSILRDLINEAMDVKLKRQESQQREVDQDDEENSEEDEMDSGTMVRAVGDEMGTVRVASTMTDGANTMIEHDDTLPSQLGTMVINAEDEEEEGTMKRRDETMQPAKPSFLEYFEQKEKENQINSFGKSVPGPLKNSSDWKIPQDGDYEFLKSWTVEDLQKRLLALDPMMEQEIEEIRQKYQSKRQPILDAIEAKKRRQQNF", "assay": "Inhibition of recombinant full-length human MST1 assessed as residual activity at 10 uM using KKSRGDYMTMQIG as substrate measured after 40 mins in presence of [gamma33P]ATP by scintillation counting based radiometry assay relative to control", "in_short": "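Outsourced kinase profiling of MST1 by a commercial service (Eurofins); activity reported as mean ± SEM of 2 replicates.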"}, "[2]": {"test_system": "Protein kinase C eta type (Homo sapiens), P24723 [UNDEFINED MUTATION]", "sequence (P24723 whole entry, looked up, stated change not applied)": "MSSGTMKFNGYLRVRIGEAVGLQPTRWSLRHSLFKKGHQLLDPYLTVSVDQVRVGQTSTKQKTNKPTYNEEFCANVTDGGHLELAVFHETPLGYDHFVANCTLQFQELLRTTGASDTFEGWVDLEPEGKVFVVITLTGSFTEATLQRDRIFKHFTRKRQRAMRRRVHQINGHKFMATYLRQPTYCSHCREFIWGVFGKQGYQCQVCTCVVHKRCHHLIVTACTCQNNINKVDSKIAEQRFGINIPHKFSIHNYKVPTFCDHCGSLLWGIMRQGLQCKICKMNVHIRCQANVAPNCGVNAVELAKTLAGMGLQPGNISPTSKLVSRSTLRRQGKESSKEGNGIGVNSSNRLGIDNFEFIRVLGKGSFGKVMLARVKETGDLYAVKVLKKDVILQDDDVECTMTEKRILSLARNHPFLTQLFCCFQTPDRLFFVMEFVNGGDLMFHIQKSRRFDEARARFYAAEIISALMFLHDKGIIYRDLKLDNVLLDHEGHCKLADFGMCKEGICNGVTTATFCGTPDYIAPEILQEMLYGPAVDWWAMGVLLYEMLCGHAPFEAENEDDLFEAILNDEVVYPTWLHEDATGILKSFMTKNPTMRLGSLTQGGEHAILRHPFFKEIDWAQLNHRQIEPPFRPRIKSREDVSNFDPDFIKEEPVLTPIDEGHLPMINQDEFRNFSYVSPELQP", "assay": "Inhibition of recombinant human PKCeta V108L/G109R/L392Q mutant (2 to end residues) assessed as residual activity at 10 uM using ERMRPRKRQGSVRRRV as substrate incubated for 40 mins in presence of [gamma33P]ATP by scintillation counting based radiometry assay relative to control"}, "[3]": {"biological_target": "TRAF2 and NCK-interacting protein kinase (Homo sapiens) (UniProt Q9UKE5)", "assay": "Inhibition of human TNIK (1 to 367 residues) assessed as residual activity at 10 uM using RLGRDKYKTLRQIRQ as substrate incubated for 40 mins in presence of [gamma33P]ATP by scintillation counting based radiometry assay relative to control"}, "[4]": {"organism": "Mus musculus", "assay": "Inhibition of mouse ABL1 L782P/G784R/W785L/L786V mutant (27 to end residues) at 10 uM using EAIYAAPFAKKK as substrate incubated for 40 mins in presence of [gamma-33ATP] by scintillation counting based radiometry assay relative to control", "parameters": "scale not given: the % may be the effect or the level left"}, "[5]": {"biological_target": "Protein kinase C beta type (Homo sapiens) (UniProt P05771)", "assay": "Inhibition of recombinant human PKCbeta2 (2 to end residues) assessed as residual activity at 10 uM using histone H1 as substrate incubated for 40 mins in presence of [gamma33P]ATP by scintillation counting based radiometry assay relative to control"}, "[6]": {"biological_target": "Eukaryotic translation initiation factor 2-alpha kinase 3 (Homo sapiens) (UniProt Q9NZJ5)", "assay": "Inhibition of human PEK (536 to end residues) assessed as residual activity at 10 uM using RSRSRSRSRSRSRSR as substrate measured after 40 mins in presence of [gamma33P]ATP by scintillation counting based radiometry assay relative to control"}, "[7]": {"test_system": "Glycogen synthase kinase-3 beta (Homo sapiens), P49841 [UNDEFINED MUTATION]", "assay": "Inhibition of human GSK-3beta H350L mutant (2 to end residues) assessed as residual activity at 10 uM using phospho GS2 peptide as substrate after 40 mins by [gamma-33ATP] radiometric assay relative to control"}, "[8]": {"biological_target": "Death-associated protein kinase 3 (Homo sapiens) (UniProt O43293)", "sequence (O43293 whole entry, looked up, the tested form may be a part)": "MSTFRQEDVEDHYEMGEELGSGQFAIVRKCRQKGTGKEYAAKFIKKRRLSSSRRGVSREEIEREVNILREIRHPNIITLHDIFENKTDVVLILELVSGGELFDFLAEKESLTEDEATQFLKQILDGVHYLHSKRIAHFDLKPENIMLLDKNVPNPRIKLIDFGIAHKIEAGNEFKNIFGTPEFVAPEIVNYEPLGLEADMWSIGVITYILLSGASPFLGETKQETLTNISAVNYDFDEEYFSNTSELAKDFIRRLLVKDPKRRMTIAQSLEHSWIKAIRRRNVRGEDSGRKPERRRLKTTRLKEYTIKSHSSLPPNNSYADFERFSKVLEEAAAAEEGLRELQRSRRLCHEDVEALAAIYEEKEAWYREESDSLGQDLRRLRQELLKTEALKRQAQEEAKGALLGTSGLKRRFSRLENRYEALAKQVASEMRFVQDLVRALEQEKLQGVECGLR", "assay": "Inhibition of recombinant human ZIPK (1 to 290 residues) assessed as residual activity at 10 uM using KKLNRTLSFAEPG substrate incubated for 40 mins in presence of [gamma33P]ATP by scintillation counting based radiometry assay relative to control"}, "[9]": {"test_system": "Fungi", "assay": "Inhibition of recombinant fungi CK1 (2 to 298 residues) assessed as residual activity at 10 uM using KRRRALS(p)VASLPGL as substrate incubated for 40 mins in presence of [gamma-33ATP] by scintillation counting based radiometry assay relative to control"}, "[10]": {"biological_target": "Tyrosine-protein kinase ITK/TSK (Homo sapiens) (UniProt Q08881)", "assay": "Inhibition of human Itk (352 to 617 residues) assessed as residual activity at 10 uM using myelin basic protein as substrate after 40 mins by [gamma-33ATP] radiometric assay relative to control"}, "[11]": {"biological_target": "Proto-oncogene tyrosine-protein kinase receptor Ret (Homo sapiens) (UniProt P07949)", "assay": "Inhibition of recombinant human Ret (658 to end residues) assessed as residual activity at 10 uM using KKKSPGEYVNIEFG as substrate incubated for 40 mins in presence of [gamma33P]ATP by scintillation counting based radiometry assay relative to control"}, "[12]": {"biological_target": "Serine/threonine-protein kinase WNK1 (Homo sapiens) (UniProt Q9H4A3)", "assay": "Inhibition of recombinant human WNK1 (1 to 491 residues) assessed as residual activity at 10 uM using myelin basic protein as substrate incubated for 40 mins in presence of [gamma33P]ATP by scintillation counting based radiometry assay relative to control"}, "[13]": {"biological_target": "LIM domain kinase 1 (Homo sapiens) (UniProt P53667)", "sequence (P53667 whole entry, looked up, the tested form may be a part)": "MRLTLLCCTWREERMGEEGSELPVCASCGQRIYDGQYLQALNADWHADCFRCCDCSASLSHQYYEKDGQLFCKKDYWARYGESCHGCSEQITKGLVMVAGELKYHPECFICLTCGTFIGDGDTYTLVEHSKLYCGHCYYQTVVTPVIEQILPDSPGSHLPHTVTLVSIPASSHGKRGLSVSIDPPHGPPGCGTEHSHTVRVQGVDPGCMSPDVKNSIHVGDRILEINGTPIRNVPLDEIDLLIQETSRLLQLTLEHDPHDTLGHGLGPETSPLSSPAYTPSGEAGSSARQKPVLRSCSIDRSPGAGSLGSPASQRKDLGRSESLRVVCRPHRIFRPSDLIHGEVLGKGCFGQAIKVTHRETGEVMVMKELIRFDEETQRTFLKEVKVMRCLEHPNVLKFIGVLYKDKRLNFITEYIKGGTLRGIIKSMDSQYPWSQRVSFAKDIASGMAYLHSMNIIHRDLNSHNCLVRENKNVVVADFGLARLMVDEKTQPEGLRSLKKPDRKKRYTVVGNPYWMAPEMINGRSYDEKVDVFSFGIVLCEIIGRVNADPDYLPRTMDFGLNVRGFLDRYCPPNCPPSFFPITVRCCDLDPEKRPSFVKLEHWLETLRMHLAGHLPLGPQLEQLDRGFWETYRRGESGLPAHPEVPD", "assay": "Inhibition of recombinant human LIMK1 (285 to 638 residues) assessed as residual activity at 10 uM using cofilin as substrate after 40 mins in presence of [gamma-33ATP] by scintillation counting based radiometry assay relative to control"}, "[14]": {"test_system": "Fibroblast growth factor receptor 2 (Homo sapiens), P21802 [N549H]", "sequence (P21802 whole entry N549H, the tested form may be a part)": "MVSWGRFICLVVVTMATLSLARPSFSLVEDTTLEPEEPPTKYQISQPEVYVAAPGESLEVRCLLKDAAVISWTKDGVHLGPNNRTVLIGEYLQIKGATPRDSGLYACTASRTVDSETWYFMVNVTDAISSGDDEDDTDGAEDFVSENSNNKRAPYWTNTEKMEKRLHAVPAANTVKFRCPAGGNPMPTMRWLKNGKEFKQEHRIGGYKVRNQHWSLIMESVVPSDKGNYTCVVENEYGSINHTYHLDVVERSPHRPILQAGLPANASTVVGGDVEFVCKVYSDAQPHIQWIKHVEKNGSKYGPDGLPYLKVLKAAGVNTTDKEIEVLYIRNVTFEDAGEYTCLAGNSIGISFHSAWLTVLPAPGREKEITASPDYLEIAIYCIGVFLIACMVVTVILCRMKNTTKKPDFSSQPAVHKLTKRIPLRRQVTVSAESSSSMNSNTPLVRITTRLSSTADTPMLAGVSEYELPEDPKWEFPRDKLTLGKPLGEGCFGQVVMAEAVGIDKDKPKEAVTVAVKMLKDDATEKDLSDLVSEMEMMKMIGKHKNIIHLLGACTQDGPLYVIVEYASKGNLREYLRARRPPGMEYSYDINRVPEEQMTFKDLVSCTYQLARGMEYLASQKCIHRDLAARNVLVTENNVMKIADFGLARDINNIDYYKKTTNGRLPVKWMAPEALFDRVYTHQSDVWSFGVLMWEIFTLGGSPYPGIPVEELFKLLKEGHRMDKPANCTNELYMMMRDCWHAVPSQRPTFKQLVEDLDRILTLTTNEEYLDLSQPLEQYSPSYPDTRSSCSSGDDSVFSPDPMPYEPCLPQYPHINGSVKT", "assay": "Inhibition of recombinant human FGFR2 N549H mutant (456 to 765 residues) assessed as residual activity at 10 uM using KKKSPGEYVNIEF as substrate at 40 mins in presence of [gamma-33ATP] by scintillation counting based radiometry assay relative to control"}, "[15]": {"biological_target": "Ephrin type-A receptor 1 (Homo sapiens) (UniProt P21709)", "assay": "Inhibition of recombinant human EphA1 (568 to end residues) assessed as residual activity at 10 uM using KKKSPGEYVNIEF as substrate at 40 mins in presence of [gamma-33ATP] by scintillation counting based radiometry assay relative to control"}, "[16]": {"biological_target": "Serine/threonine-protein kinase LATS1 (Homo sapiens, UniProt O95835)", "sequence (O95835 whole entry, the tested form may be a part)": "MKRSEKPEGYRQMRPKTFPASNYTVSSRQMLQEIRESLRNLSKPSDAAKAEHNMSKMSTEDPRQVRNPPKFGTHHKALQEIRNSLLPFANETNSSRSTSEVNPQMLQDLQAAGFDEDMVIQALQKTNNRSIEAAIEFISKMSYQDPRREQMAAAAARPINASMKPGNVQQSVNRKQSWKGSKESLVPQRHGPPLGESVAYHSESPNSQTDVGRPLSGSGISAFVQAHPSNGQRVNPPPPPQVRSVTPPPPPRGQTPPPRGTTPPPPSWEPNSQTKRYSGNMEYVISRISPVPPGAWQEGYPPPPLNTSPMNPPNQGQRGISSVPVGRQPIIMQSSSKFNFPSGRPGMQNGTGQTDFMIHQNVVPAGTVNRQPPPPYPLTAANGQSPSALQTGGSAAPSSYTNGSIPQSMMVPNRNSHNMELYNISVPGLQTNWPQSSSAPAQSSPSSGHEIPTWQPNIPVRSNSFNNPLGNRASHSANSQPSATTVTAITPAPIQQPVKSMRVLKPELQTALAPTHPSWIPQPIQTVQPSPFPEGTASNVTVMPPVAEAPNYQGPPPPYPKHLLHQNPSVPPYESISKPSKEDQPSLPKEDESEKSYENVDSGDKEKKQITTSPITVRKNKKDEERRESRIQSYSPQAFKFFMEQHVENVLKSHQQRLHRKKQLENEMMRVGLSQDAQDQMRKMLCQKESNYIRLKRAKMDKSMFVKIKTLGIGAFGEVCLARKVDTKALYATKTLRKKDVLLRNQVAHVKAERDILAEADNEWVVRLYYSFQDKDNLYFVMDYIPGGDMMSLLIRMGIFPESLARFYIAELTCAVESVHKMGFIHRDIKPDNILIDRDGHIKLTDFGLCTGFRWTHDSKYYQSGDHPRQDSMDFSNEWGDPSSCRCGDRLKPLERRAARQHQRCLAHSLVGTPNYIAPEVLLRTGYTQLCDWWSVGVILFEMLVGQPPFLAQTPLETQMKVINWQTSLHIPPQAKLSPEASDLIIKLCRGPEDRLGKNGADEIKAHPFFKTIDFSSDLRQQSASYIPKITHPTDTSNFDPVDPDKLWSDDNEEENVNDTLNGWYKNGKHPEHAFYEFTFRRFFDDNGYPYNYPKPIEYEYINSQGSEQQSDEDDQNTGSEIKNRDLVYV", "assay": "Binding affinity to recombinant human LATS1 (Q678 to V1130 residues) expressed in bacterial expression system assessed as dissociation constant by Kinomescan method", "in_short": "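KINOMEscan competition binding assay. Kinase bound at each concentration of test compound was quantified by qPCR and plotted against log10 compound concentration to derive Kd.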"}, "[17]": {"biological_target": "Tyrosine-protein kinase receptor TYRO3 (Homo sapiens) (UniProt Q06418)", "assay": "Inhibition of recombinant human RSE (451 to end residues) assessed as residual activity at 10 uM using KVEKIGEGTYGVVYK as substrate incubated for 40 mins in presence of [gamma33P]ATP by scintillation counting based radiometry assay relative to control"}, "[18]": {"biological_target": "Serine/threonine-protein kinase SIK2 (Homo sapiens) (UniProt Q9H0K1)", "assay": "Inhibition of recombinant human SIK2 (1 to 276 residues) assessed as residual activity at 10 uM using KKKVSRSGLYRSPSMPENLNRPR as substrate incubated for 40 mins in presence of [gamma33P]ATP by scintillation counting based radiometry assay relative to control"}, "[19]": {"test_system": "Serine/threonine-protein kinase Nek4 (Homo sapiens), P51957 [P225A]", "sequence (P51957 whole entry P225A)": "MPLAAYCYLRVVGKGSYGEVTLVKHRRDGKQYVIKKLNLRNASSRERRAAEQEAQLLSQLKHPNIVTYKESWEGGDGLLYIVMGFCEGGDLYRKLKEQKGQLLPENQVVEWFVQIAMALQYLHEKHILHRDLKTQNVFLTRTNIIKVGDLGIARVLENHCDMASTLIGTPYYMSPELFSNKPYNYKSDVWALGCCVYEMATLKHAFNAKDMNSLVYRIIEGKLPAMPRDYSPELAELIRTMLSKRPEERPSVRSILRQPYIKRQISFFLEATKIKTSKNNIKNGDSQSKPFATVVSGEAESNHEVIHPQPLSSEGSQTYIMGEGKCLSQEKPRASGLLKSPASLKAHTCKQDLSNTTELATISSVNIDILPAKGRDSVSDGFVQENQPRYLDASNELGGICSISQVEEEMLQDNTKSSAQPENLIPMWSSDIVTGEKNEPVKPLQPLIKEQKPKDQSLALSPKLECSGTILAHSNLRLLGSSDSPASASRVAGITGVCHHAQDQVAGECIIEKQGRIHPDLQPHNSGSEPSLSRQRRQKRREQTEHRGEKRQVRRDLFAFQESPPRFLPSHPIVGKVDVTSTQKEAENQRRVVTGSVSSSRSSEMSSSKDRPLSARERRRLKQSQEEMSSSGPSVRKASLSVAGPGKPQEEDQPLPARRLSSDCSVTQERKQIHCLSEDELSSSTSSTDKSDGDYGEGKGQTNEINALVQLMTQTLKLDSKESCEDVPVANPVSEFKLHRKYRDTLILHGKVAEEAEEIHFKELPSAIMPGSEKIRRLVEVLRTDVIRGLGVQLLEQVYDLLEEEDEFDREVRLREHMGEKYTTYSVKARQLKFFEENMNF", "assay": "Inhibition of recombinant full-length human NEK4 P225A mutant assessed as residual activity at 10 uM using myelin basic protein as substrate measured after 40 mins in presence of [gamma33P]ATP by scintillation counting based radiometry assay relative to control"}, "[20]": {"biological_target": "Mitogen-activated protein kinase kinase kinase kinase 2 (Homo sapiens) (UniProt Q12851)", "assay": "Inhibition of recombinant human GCK (1 to 473 residues) assessed as residual activity at 10 uM using myelin basic protein as substrate at 40 mins in presence of [gamma-33ATP] by scintillation counting based radiometry assay relative to control"}}, "note": "pKd: −log10 of the molar value."}
{"compound": "C[C@@H](c1ccccc1)n1nnc2cnc3ccc(-c4cnc5[nH]ccc5c4)cc3c21", "values": [{"measurement": "Activity", "setting": "[1]", "result": 73, "unit": "%"}, {"measurement": "Activity", "setting": "[2]", "result": 82, "unit": "%"}, {"measurement": "Activity", "setting": "[3]", "result": 16, "unit": "%"}, {"measurement": "Activity", "setting": "[4]", "result": 0, "unit": "%"}, {"measurement": "Activity", "setting": "[5]", "result": 93, "unit": "%"}, {"measurement": "Activity", "setting": "[6]", "result": 94, "unit": "%"}, {"measurement": "Activity", "setting": "[7]", "result": 81, "unit": "%"}, {"measurement": "Activity", "setting": "[8]", "result": 69, "unit": "%"}, {"measurement": "Activity", "setting": "[9]", "result": 37, "unit": "%"}, {"measurement": "Activity", "setting": "[10]", "result": 64, "unit": "%"}, {"measurement": "Activity", "setting": "[11]", "result": 57, "unit": "%"}, {"measurement": "Activity", "setting": "[12]", "result": 86, "unit": "%"}, {"measurement": "Activity", "setting": "[13]", "result": 95, "unit": "%"}, {"measurement": "Activity", "setting": "[14]", "result": 27, "unit": "%"}, {"measurement": "Activity", "setting": "[15]", "result": 91, "unit": "%"}, {"measurement": "pKd", "setting": "[16]", "result": "< 5.00"}, {"measurement": "Activity", "setting": "[17]", "result": 89, "unit": "%"}, {"measurement": "Activity", "setting": "[18]", "result": 7, "unit": "%"}, {"measurement": "Activity", "setting": "[19]", "result": 20, "unit": "%"}, {"measurement": "Activity", "setting": "[20]", "result": 75, "unit": "%"}]}
